In ChEMBL document CHEMBL1133004, “3-Alkylamino-4H-pyrido[2,3-e]-1,2,4-thiadiazine 1,1-dioxides structurally related to diazoxide and pinacidil as potassium channel openers acting on vascular smooth muscle cells: design, synthesis, and pharmacological evaluation” (2000):

Experiments:
Assay type in all cases: functional
[1] = organism: Cavia porcellus; test: Inhibition of electrically stimulated contractions of guinea pig ileum segments.; settings: read-out: ED50 (the source's name)
Method in brief: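 Ileum segments (4 cm, taken ≥10 cm from cecum) from adult guinea pigs (300-400 g), 1 g initial load, Krebs-bicarbonate at 37 °C, gassed 95% O2/5% CO2. Coaxial stimulation at 0.5-ms pulses, 0.1 Hz, 5-25 V, with isometric recording. Drug was added cumulatively to maximal effect and expressed as % of the 5-min pre-drug response. ED50 was assessed graphically.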

[2] = organism: Rattus norvegicus; test: Concentration giving 50% relaxation of the 30 mM KCL-induced contraction of rat aorta rings; settings: read-out: ED50 (the source's name)
Method in brief: (§1)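 Endothelium-denuded aortic rings (3-4 mm) from fed Wistar rats (250-300 g), held at 1 g tension in Krebs-bicarbonate at 37 °C under O2/CO2 (95/5), isometric recording. After 60 min equilibration, contracted with 30 or 80 mM KCl as specified. At plateau, drug was added cumulatively to maximal relaxation or 1 mM. Glibenclamide (1 or 10 µM) was present throughout where stated. ED50 was read graphically as 50% inhibition of the KCl plateau.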

[3] = organism: Rattus norvegicus; test: Effect on Insulin secretion from rat pancreatic islets (RIS) in the presence of 16.7 mM glucose at 10 uM
Method in brief: (§2)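 Collagenase-isolated islets from fed Wistar rats (180-220 g), in groups of 10. Preincubated 30 min at 37 °C in bicarbonate salt medium with 2.8 mM glucose and 0.5% albumin under O2/CO2. Then incubated 90 min at 37 °C with 16.7 mM glucose plus drug. Insulin was measured by radioimmunoassay against a rat insulin standard and reported as % residual release.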

[4] = organism: Rattus norvegicus; test: Insulin secretion from rat pancreatic islets (RIS) in the presence of 16.7 mM glucose at 50 uM; method in brief: as §2
[5] = organism: Rattus norvegicus; test: Effect on Oxytocin-Induced contractions of rat uterus at 10 uM
Method in brief: (§3)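 Uterine horns from fed Wistar rats (150-200 g) primed the day before with im diethylstilboestrol dipropionate (0.1 mL/100 g of 1 mg/mL oily solution). Horns were superfused with Tyrode at 37 °C under O2/CO2 (95/5). 20 mU oxytocin was injected at 10-min intervals until contractions (AUC) were constant, then repeated ≥3 times per drug concentration. Response is given as % of the drug-free oxytocin contraction.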

[6] = organism: Rattus norvegicus; test: Effect on Oxytocin-Induced contractions of rat uterus at 100 uM; method in brief: as §3
[7] = organism: Rattus norvegicus; test: Effect on Oxytocin-Induced contractions of rat uterus at 50 uM; method in brief: as §3
[8] = organism: Rattus norvegicus; test: Effect on contractile activity of 30 mM potassium-Depolarized rat aorta incubated in the absence of Glibenclamide; settings: read-out: ED50 (the source's name); method in brief: as §1
[9] = organism: Rattus norvegicus; test: Effect on contractile activity of 30 mM potassium-Depolarized rat aorta incubated in the presence of 1 uM Glibenclamide; settings: read-out: ED50 (the source's name); method in brief: as §1
[10] = organism: Rattus norvegicus; test: Effect on contractile activity of 80 mM potassium-Depolarized rat aorta; settings: read-out: ED50 (the source's name); method in brief: as §1
[11] = organism: Rattus norvegicus; test: Compound is evaluated for the effect on Oxytocin-Induced contractions of rat uterus at 10 uM; method in brief: as §3
[12] = organism: Rattus norvegicus; test: Compound is evaluated for the effect on Oxytocin-Induced contractions of rat uterus at 100 uM; method in brief: as §3
[13] = organism: Rattus norvegicus; test: Compound is evaluated for the effect on Oxytocin-Induced contractions of rat uterus at 50 uM; method in brief: as §3
[14] = organism: Rattus norvegicus; test: Effect on contractile activity of 30 mM potassium-Depolarized rat aorta incubated in the presence of 10 uM Glibenclamide; settings: read-out: ED50 (the source's name); method in brief: as §1
[15] = organism: Rattus norvegicus; test: Effect on Oxytocin-Induced contractions of rat uterus at concentrations 10 uM; method in brief: as §3
[16] = organism: Rattus norvegicus; test: Effect on Oxytocin-Induced contractions of rat uterus at concentrations 100 uM; method in brief: as §3
[17] = organism: Rattus norvegicus; test: Effect on Oxytocin-Induced contractions of rat uterus at concentrations 50 uM; method in brief: as §3

| SMILES | EC50 [1] [µM] | EC50 [2] [µM] | RIS [4] [%] | also measured |
| --- | --- | --- | --- | --- |
| O=S1(=O)NC(NCC2CCCCC2)=Nc2ncc(Cl)cc21 | 17.4 | 38.2 | 57.7 | RIS [3]: 76.8%; Contraction [5]: 96.3%; Contraction [6]: 90.4%; Contraction [7]: 95.1% |
| C[C@H](NC1=NS(=O)(=O)c2cccnc2N1)c1ccccc1 | > 300 | 9.9 | 73.3 | – |
| O=S1(=O)NC(NCc2ccccc2)=Nc2ncc(Cl)cc21 | – | 43.6 | 74.1 | Contraction [5]: 108.2%; Contraction [6]: 71.9%; Contraction [7]: 98.9% |
| CCC(C)NC1=NS(=O)(=O)c2cccnc2N1 (stereo unspecified) | – | 50.9 | 85.9 | – |
| CC(C)C(C)NC1=NS(=O)(=O)c2cnccc2N1 (stereo unspecified) | > 300 | 154 | 7.1 | RIS [3]: 26.8% |
| CC(NC1=NS(=O)(=O)c2cc(Cl)cnc2N1)C(C)(C)C (stereo unspecified) | > 300 | 2.3 | 41.5 | EC50 [8]: 1.6 µM; EC50 [9]: 22.6 µM; EC50 [10]: 33 µM; Contraction [11]: 97.6%; Contraction [12]: 51%; Contraction [13]: 67.9%; EC50 [14]: 33.9 µM |
| CC(C)C(C)NC1=NS(=O)(=O)c2cccnc2N1 (stereo unspecified) | > 300 | 27.1 | 87.9 | EC50 [8]: 27.1 µM; EC50 [10]: > 300 µM |
| CC(C)NC1=NS(=O)(=O)c2cccnc2N1 | > 300 | 132 | 78.7 | – |
| C[C@@H](NC1=NS(=O)(=O)c2cccnc2N1)c1ccccc1 | > 300 | 65.2 | 71.6 | – |
| C[C@@H](NC1=NS(=O)(=O)c2cccnc2N1)C1CCCCC1 | > 300 | 29.2 | 79.9 | – |
| O=S1(=O)N=C(NCC2CCCCC2)Nc2ncccc21 | 145 | 45.7 | 94.2 | – |
| CCC(C)NC1=NS(=O)(=O)c2cc(Cl)cnc2N1 (stereo unspecified) | – | 20 | 62.7 | – |
| CC(C)NC1=NS(=O)(=O)c2cc(Cl)cnc2N1 | > 300 | 14.6 | 74.4 | – |
| C[C@H](NC1=NS(=O)(=O)c2cc(Cl)cnc2N1)C1CCCCC1 | 20.4 | 3.8 | 11.8 | RIS [3]: 71.9%; Contraction [5]: 84.9%; Contraction [6]: 43.7%; Contraction [7]: 71.4% |
| C[C@H](NC1=NS(=O)(=O)c2cccnc2N1)C1CCCCC1 | > 300 | 25.2 | 76.2 | – |
| C[C@H](NC1=NS(=O)(=O)c2cc(Cl)cnc2N1)c1ccccc1 | – | 21.2 | 45.9 | Contraction [5]: 91%; Contraction [6]: 41.1%; Contraction [7]: 79.3% |
| CC(NC1=NS(=O)(=O)c2cccnc2N1)C(C)(C)C (stereo unspecified) | > 300 | 7.5 | 98.9 | EC50 [8]: 10.1 µM; EC50 [9]: 65.2 µM; EC50 [10]: > 300 µM; Contraction [15]: 93.8%; Contraction [16]: 57.5%; Contraction [17]: 68%; EC50 [14]: 107 µM |
| C[C@@H](NC1=NS(=O)(=O)c2cc(Cl)cnc2N1)c1ccccc1 | – | 38.8 | 52.3 | Contraction [5]: 88.4%; Contraction [6]: 32.6%; Contraction [7]: 59.4% |
| CC(C)C(C)NC1=NS(=O)(=O)c2cc(Cl)cnc2N1 (stereo unspecified) | > 300 | 10.6 | 59.3 | EC50 [8]: 8.2 µM; EC50 [9]: 34.1 µM; EC50 [10]: 49.3 µM; EC50 [14]: 45.1 µM |
| O=S1(=O)N=C(NCc2ccccc2)Nc2ncccc21 | > 300 | 21.9 | 86.2 | – |
| C[C@@H](NC1=NS(=O)(=O)c2cc(Cl)cnc2N1)C1CCCCC1 | 13.6 | 3.5 | 6.7 | EC50 [8]: 3.7 µM; EC50 [9]: 5 µM; EC50 [10]: 12.3 µM; RIS [3]: 71.3%; Contraction [5]: 70.6%; Contraction [6]: 22.9%; Contraction [7]: 50.9%; EC50 [14]: 8.6 µM |
| CC1=NS(=O)(=O)c2cc(Cl)cnc2N1 | – | > 300 | 87.4 | – |
| CC1=Nc2ccc(Cl)cc2S(=O)(=O)N1 [DIAZOXIDE] | > 300 | 19.3 | 28.8 | EC50 [8]: 19.5 µM; EC50 [9]: 85.8 µM; EC50 [10]: > 300 µM; RIS [3]: 70%; Contraction [11]: 93.8%; Contraction [12]: 67.7%; Contraction [13]: 76.3%; EC50 [14]: 163 µM |
| CC(Cc1ccc(O)cc1)NCC(O)c1cc(O)cc(O)c1 (stereo unspecified) [FENOTEROL] | – | – | – | Contraction [15]: 38.4%; Contraction [16]: 35.5%; Contraction [17]: 36.3% |
| CC(N/C(=N\C#N)Nc1ccncc1)C(C)(C)C (stereo unspecified) [PINACIDIL ANHYDROUS] | 9.2 | 0.5 | 92.1 | EC50 [8]: 0.2 µM; EC50 [9]: 10.4 µM; EC50 [10]: 16 µM; RIS [3]: 96%; Contraction [11]: 58.1%; Contraction [12]: 38.1%; Contraction [13]: 35.5%; EC50 [14]: 42.5 µM |
